This is a sample that favours compounds with a hit; in the whole collection about 2.3% have one here.
TRPC6 act: activates the mouse TRPC6 cation channel; Q61143; HEK293-TRPC6 membrane potential dye fluorescence; hits give high values; B-score at 10 µM; 0.13% of 310,000 active; AID 2550;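 active = B-score of the integrated fluorescence ratio above library mean plus 3 SD, and starting fluorescence ratio within library mean plus 5 SD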;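 also: higher score means more depolarization so channel activation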
Target sequence (Q61143 whole entry, looked up): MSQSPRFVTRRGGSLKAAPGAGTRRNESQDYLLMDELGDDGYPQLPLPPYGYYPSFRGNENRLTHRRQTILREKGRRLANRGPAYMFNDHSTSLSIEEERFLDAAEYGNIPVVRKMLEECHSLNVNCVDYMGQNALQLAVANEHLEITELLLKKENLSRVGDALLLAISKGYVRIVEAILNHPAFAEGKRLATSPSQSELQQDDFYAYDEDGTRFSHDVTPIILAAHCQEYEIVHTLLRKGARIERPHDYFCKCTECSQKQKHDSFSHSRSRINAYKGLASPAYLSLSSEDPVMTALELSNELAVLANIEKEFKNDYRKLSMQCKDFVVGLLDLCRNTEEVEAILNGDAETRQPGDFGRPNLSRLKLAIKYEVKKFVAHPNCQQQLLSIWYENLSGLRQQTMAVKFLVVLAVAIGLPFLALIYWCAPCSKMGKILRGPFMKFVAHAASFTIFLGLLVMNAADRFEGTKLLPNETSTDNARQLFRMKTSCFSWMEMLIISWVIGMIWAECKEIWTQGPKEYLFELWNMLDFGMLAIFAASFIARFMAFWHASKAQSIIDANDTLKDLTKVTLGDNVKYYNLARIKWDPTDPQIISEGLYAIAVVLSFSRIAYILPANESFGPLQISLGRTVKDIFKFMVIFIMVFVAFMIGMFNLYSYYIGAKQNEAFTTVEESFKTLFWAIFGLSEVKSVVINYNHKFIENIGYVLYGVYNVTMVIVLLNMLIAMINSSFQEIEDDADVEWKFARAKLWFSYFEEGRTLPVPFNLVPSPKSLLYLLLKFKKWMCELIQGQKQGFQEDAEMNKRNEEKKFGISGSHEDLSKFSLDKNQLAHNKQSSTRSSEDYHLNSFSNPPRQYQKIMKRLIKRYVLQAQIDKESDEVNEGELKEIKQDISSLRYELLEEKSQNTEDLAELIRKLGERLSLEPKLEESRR
TRPC4 agonist: opens the mouse TRPC4 cation channel | B-score at 10 µM | HEK293 TRPC4beta/mu-opioid, Fluo4 calcium fluorescence; hits give high values | 0.49% of 310,000 active | AID 2237 | Q9QUQ5;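 active = B-score above 5 SD of library B-scores, and initial fluorescence ratio not above library mean plus 5 SD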;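 also: positive B-score marks a calcium rise read as TRPC4 activation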
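Assay system – TRPC4beta and mu-opioid receptor HEK293 stable cells · Measured by – Fluo4 fluorescence, kinetic · Schedule – dye loading 45 min room temperature, 110 s kinetic read · Read-out – B-scored integrated calcium fluorescence ratio · Controls – buffer and maximal DAMGO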
TRPC6 inh: inhibitors of mouse TRPC6 channel | 1.1% of 310,000 active | B-score at 10 µM | HEK293-TRPC6, membrane potential dye, ACh-evoked depolarization; hits give low values | Q61143 | AID 2553;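 active = B-score under library mean minus 3 SD, initial fluorescence not abnormally high, positive integrated signal ratio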;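 also: B-score derived from integrated fluorescence ratio over the kinetic read; more negative B-score means stronger inhibition of depolarization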
TRPC4 block: inhibitors of mouse TRPC4 channel | Q9QUQ5 | HEK293 TRPC4beta/mu-opioid, DAMGO-evoked Fluo4 calcium flux; hits give low values | B-score at 10 µM | 0.39% of 300,000 active | AID 2247;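 active = B-score over 3 SD under the library average, no early fluorescence shift, positive overall ratio signal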
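Assay system: Stable TRPC4beta/mu-opioid receptor HEK293 cells | Reagent: DAMGO in two steps, submaximal then maximal | Compound dosing: Single concentration per test compound | Signal: Fluo4 Ca2+ flux fluorescence | Evaluation: Per-well B score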
TRPC4 potent: allosterically enhances the mouse TRPC4 cation channel | HEK293 TRPC4beta/mu-opioid, DAMGO EC20, Fluo-4 Ca2+ flux; hits give high values | B-score at 10 µM | 0.42% of 310,000 active;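 active = B-score of calcium response area above 5 SD of library B-scores, with initial fluorescence ratio within 5 SD of library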;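 also: B-score of integrated fluorescence ratio over time as area under calcium response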
* hit, by the source's call; i = inactive.

SMILES	TRPC6 act	TRPC4 agonist	TRPC6 inh	TRPC4 block	TRPC4 potent
CCCN1Cc2cccc(C(=O)N3CCN(c4cc(Cl)ccc4C)CC3)c2C1=O	i	i	i	i	15*
NCCNC(=O)c1c(NC(=O)c2ccccc2)sc2c1CCCC2	i	175*	i	i	i
CC(Oc1ccccc1)C(=O)Nc1ccc(C(N)=O)cc1 (stereo not given)	i	i	i	i	i
NCCNC(=O)c1c(O)c2cccc3c2n(c1=O)CCC3	i	104*	i	i	i
NC(=S)N/N=C/c1ccc(Br)o1	i	i	i	i	10*
CC1(C)CC(=O)c2c(O)cc(O)cc2O1	i	i	i	i	i
OC(CNCCc1ccc(C(F)(F)F)cc1)COc1ccc2ccccc2c1 (stereo not given)	i	i	i	i	24*
COc1ccc(-c2cc(C(F)(F)F)n3nc(C(=O)N4CCN(C(=O)c5ccco5)CC4)cc3n2)cc1	i	i	i	i	i
Cc1ccc2cc(/C=N/Nc3nc4ccccc4[nH]3)c(Cl)nc2c1	i	i	i	i	i
Cc1c(C(=O)OCCOc2ccc(Br)cc2)sc(=S)n1C	i	i	i	i	11*
CN(C)C(CNC(=O)Cc1cccc(C(F)(F)F)c1)c1ccccc1 (stereo not given)	i	161*	i	-7*	i
COc1ccccc1C(=O)NC(=O)Cn1nc(C)c([N+](=O)[O-])c1C	i	i	i	i	i
CCc1ccc(OCCOCC(O)CNC2CCCC2)cc1 (stereo not given)	i	i	i	-5*	i
CCNC(=S)N(Cc1cc2cc(C)ccc2[nH]c1=O)C1CCCC1	i	i	i	i	12*
CC1Cc2ccccc2N1C(=O)CCn1cccn1 (stereo not given)	i	i	i	i	i
Cc1cccc(NC(=O)c2cc3c(=O)n4ccccc4nc3s2)c1	i	i	i	i	i
COc1ccccc1N(CC(=O)N1CCOCC1)S(C)(=O)=O	i	i	i	i	i
CCC(C)NC(=O)COCc1cc(-c2ccc3c(c2)OCO3)on1 (stereo not given)	i	i	i	i	i
O=C(CCc1nnc(Cc2ccc3c(c2)OCO3)o1)NC(c1ccccn1)C(F)(F)F (stereo not given)	i	i	i	i	i
Cc1c(NC(=O)COC(=O)c2ccc(F)c(S(=O)(=O)N3CCOCC3)c2)c(=O)n(-c2ccccc2)n1C	i	i	i	i	i
CC(C)CCNCC(O)CON=C1c2ccccc2-c2ccccc21 (stereo not given)	i	66*	i	i	i
Cn1c(-c2cccc3ccccc23)n[nH]c1=S	i	102*	i	i	i
COCc1nc2ccccc2n1Cc1c(F)cccc1Cl	i	i	i	i	i
CCCN(CCC)CCCNC(=O)c1ccc2c(c1)N(CC)C(=O)c1ccccc1S2=O (stereo not given)	i	66*	i	i	i
COC(=O)c1cc(N2CCN(C)CC2)nc2ccccc12	i	i	i	i	17*
SMILES	TRPC6 act	TRPC4 agonist	TRPC6 inh	TRPC4 block	TRPC4 potent
CC12CCCCN1CCCc1c2[nH]c2ccccc12 (stereo not given)	i	91*	i	i	i
Cc1ccc2nc(SCC(=O)N3CCC(C)CC3)nc(=O)n2c1	i	i	i	i	i
O=C(CCc1ccccc1)N=C1SC2CS(=O)(=O)CC2N1c1ccccc1 (stereo not given)	i	i	i	i	i
CCN1C(=O)CC(NC2CCN(C(=O)c3ccc(F)cc3)CC2)C1=O (stereo not given)	i	i	i	i	i
CCOc1ccc2[nH]c(C)c(CN3CCOCC3)c(=O)c2c1	i	i	i	i	i
OC(CNCc1ccc(Cl)cc1)COc1ccccc1 (stereo not given)	i	i	i	i	i
O=C(NN=C1CCCC1)C1COc2ccccc2O1 (stereo not given)	i	i	i	i	i
CC1(C)CC2CC(C)(CN2C(=O)COC(=O)c2n[nH]c(=O)c3ccccc23)C1 (stereo not given)	i	i	i	i	11*
O=[N+]([O-])c1cc(Cl)ccc1N1CCN(c2ccccc2O)CC1	i	i	i	i	12*
FC(F)Sc1ccc(-n2cc(-c3ccccc3)[n+]3c2CCC3)cc1	i	i	i	i	i
CC1SC(c2ccc(F)cc2)N(CCc2ccccc2)C1=O (stereo not given)	i	i	i	i	i
CC1CC(C)CN(S(=O)(=O)c2ccc3c(c2)NC(=O)C(C)C(=O)N3)C1 (stereo not given)	i	i	i	i	i
Cc1cccn2c(=O)c3cc(S(=O)(=O)c4ccccc4)c(=N)n(Cc4ccco4)c3nc12	i	i	i	i	10*
CN(C)C(CNC(=O)c1cccc(S(=O)(=O)N(C)C)c1)c1ccccc1 (stereo not given)	i	109*	i	i	i
Clc1ccc(-c2c[n+](Cc3ccc(Br)cc3)c3n2CCCCC3)cc1	i	i	i	i	i
O=C(CN1CCCCCC1)N1c2ccccc2Sc2ccccc21	i	i	i	-7*	i
COc1ccc(C2C(C#N)=C(N)N(c3sc4c(c3C#N)CCCC4)C3=C2C(=O)CC(C)(C)C3)cc1 (stereo not given)	i	i	i	-5*	i
COc1ccccc1C(=O)OC1CCCN(C)C1 (stereo not given)	i	i	i	i	10*
O=c1c(NCCc2ccc(Cl)cc2)c(-c2ccccc2)c1=O	i	i	i	i	14*
COc1ccc(CNC(=O)c2c(-c3c(F)cccc3Cl)noc2C)cc1	i	i	i	i	i
CC1CCN(C(=O)CNC(=O)CNC(=O)Cc2ccccc2)CC1	i	i	i	i	i
CCN1CCN(c2ccc(S(=O)(=O)N3CCOCC3)cc2NC(=O)C(C)Oc2cccc(Cl)c2)CC1 (stereo not given)	i	101*	i	i	i
COCOc1ccc(/C=C/C(=O)c2c(O)cc(OCOC)cc2OCOC)cc1	i	i	i	i	i
